Activity calls are given as the source filed them. The rule behind the calls is not given here. Square brackets hold non-standard residues; d marks the D form. Peptide text beside a SMILES is read from it. Dip = N[C@H](C(=O)O)C(c1ccccc1)c1ccccc1; Chg = N[C@H](C(=O)O)C1CCCCC1; NMeA = CN[C@@H](C)C(=O)O
Legend:
HT-1080 [1] = assay: Activation of proteasome in human HT1080 cells expressing FLAG-tagged cIAP1 assessed as induction of cIAP1 protein degradation at 10 uM after 6 hrs by Western blot analysis
HT-1080 [2] = assay: Induction of cIAP1 protein degradation in human HT1080 cells at 0.1 to 10 uM after 6 hrs by Western blot analysis; assay type: functional, cell-based
HT-1080 [3] = assay: Activation of proteasome in human HT1080 cells expressing FLAG-tagged cIAP1 assessed as induction of CRABP-2 protein degradation at 10 uM after 6 hrs by Western blot analysis
IMR-32 [4] = assay: Antiproliferative activity against human IMR32 cells assessed as reduction of cell number at 30 uM after 24 to 72 hrs; assay type: functional, cell-based
IMR-32 [5] = assay: Activation of proteasome in human IMR32 cells assessed as induction of cIAP1 and CRABP-2 protein degradation at 3 to 30 uM after 24 hrs by Western blot analysis
HT-1080 [6] = assay: Activation of proteasome in human HT1080 cells expressing FLAG-tagged cIAP1 assessed as induction of cIAP1 and CRABP-2 protein degradation at 10 uM after 6 hrs by Western blot analysis in presence of proteasome inhibitor MG132
In short: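 Compound exposure 6 h; proteasome inhibitor MG132 (10) added to the culture 30 min before compound; cIAP1 and CRABP-II levels then read by Western blot.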

IMR-32 [7] = assay: Induction of apoptosis in human IMR32 cells assessed as activation of caspase 3/7 after 24 hrs relative to control; assay type: functional
In short: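 IMR-32 cells exposed to compounds for 24 h; caspase 3/7 activity expressed as fold increase over untreated control; values are means of triplicate determinations.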

HT-1080 [8] = assay: Activation of proteasome in human HT1080 cells expressing FLAG-tagged cIAP1 assessed as induction of cIAP1 and CRABP-2 protein degradation after 6 hrs by Western blot analysis
[9] = molecular target: T1, Retinoic acid receptor alpha (Homo sapiens) (UniProt P10276); assay: Induction of RARalpha degradation
T1 sequence (whole entry): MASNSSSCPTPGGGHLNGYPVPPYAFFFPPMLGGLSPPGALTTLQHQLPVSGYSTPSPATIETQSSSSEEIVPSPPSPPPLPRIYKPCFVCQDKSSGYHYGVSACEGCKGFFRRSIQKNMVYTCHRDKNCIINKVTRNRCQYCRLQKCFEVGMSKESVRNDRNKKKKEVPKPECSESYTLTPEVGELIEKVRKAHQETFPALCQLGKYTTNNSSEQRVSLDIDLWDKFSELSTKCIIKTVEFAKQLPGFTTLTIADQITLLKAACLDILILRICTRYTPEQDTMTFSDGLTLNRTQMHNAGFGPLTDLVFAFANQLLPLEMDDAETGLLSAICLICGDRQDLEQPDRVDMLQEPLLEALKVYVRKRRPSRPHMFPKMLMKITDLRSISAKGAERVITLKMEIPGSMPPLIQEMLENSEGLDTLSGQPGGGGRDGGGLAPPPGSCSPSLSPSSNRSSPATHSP

HT-1080 [10] = assay: Activation of proteasome in human HT1080 cells expressing FLAG-tagged cIAP1 assessed as induction of cIAP1 and CRABP-2 protein degradation at 0.1 to 10 uM after 6 hrs by Western blot analysis

| SMILES | Activity (HT-1080 [1]) | Activity (HT-1080 [2]) | Activity (HT-1080 [3]) | Activity (IMR-32 [4]) | Activity (IMR-32 [5]) | fold change (FC) (IMR-32 [7]) | other results |
| --- | --- | --- | --- | --- | --- | --- | --- |
| CN[C@@H](C)C(=O)N[C@H](C(=O)N1CCC[C@H]1C(=O)N[C@H](C(=O)OC)C(c1ccccc1)c1ccccc1)C1CCCCC1 (H-[NMeA][Chg]P[Dip]-OMe) | Active | Active | inactive |  |  |  |  |
| CN[C@@H](C)C(=O)N[C@H](C(=O)N1CCC[C@H]1C(=O)N[C@H](C(=O)NCCOCCOCCNC(=O)CO/N=C1\CCC(C)(C)C(/C=C/C(C)=C/C=C/C(C)=C/C(=O)O)=C1C)C(c1ccccc1)c1ccccc1)C1CCCCC1 | Active |  |  | Active | Active | 4.44 | Activity (HT-1080 [6]): inactive; Activity (HT-1080 [8]): Dose-dependent effect; Activity [9]: inactive |
| CC1=C(/C=C/C(C)=C/C=C/C(C)=C/C(=O)O)C(C)(C)CC/C1=N\OCC(=O)NCCOCCOCCNC(=O)[C@H](CC(C)C)NC(=O)[C@@H](O)[C@H](N)Cc1ccccc1 |  |  |  |  | Active | 1.84 |  |
| COC(=O)[C@H](CC(C)C)NC(=O)[C@@H](O)[C@H](N)Cc1ccccc1 |  | Active |  |  |  |  |  |
| CC1=C(/C=C/C(C)=C/C=C/C(C)=C/C(=O)O)C(C)(C)CCC1 | inactive |  | inactive |  |  |  |  |
| CC1=C(/C=C/C(C)=C/C=C/C(C)=C/C(=O)O)C(C)(C)CC/C1=N\OCC(=O)NCCOCCOCCOC(=O)[C@H](CC(C)C)NC(=O)[C@@H](O)[C@H](N)Cc1ccccc1 |  |  |  | Active | Active | 3.61 | Activity (HT-1080 [10]): Active |
